A selection: hits, their analogues and other compounds. The true share with any hit is near 3.5%.
HTRA1 inhibitor: HTRA1 serine protease inhibitors, primary screen, biochemical, fluorescence polarization, HTS; recombinant HTRA1, FP-rhodamine activity-based probe; inhibition, % at 5.96 µM; 340,000 compounds, 0.5% hits; in the data active means inhibition above about 36%
PRMT1 FP inh: PRMT1 methyltransferase inhibitors, primary screen, biochemical, fluorescence polarization | inhibition, % at 2.79 µM | recombinant PRMT1, activity-based probe fluorescence polarization | Protein arginine N-methyltransferase 1 (Homo sapiens), Q99873 | 370,000 compounds, 1.3% hits;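 active means inhibition above about 21% made by adding two undisclosed values, limit read from the data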
Target sequence (Q99873 whole entry, looked up): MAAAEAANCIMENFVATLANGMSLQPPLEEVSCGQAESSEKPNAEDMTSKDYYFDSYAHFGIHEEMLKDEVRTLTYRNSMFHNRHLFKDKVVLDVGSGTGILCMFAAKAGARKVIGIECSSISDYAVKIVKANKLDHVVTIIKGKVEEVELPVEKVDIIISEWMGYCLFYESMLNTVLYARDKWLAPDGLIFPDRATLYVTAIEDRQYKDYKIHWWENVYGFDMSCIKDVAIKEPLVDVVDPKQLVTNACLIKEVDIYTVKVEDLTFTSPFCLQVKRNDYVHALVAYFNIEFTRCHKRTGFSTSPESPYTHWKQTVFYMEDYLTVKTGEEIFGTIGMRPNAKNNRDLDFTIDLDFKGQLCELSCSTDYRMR
rCAG RNA binder: binders of r(CAG) RNA repeats, primary screen, biochemical, fluorescence | r(CAG) RNA repeat, TO-PRO-1 dye displacement fluorescence | AID 651821, 2012 | 370,000 compounds, 1.3% hits | inhibition, % at 3 µM;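 active means inhibition above the plate cutoff, the mean of all test compounds on that plate plus 3 SD, cut at about 35% in these data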;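 further: higher means more dye released from RNA so lower well fluorescence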
TCR CD3 inh: inhibitors of human TCR-CD3 interaction, primary screen, biochemical, fluorescence, TAMRA-labeled TCR probe | inhibition, % at 9.4 µM | 360,000 compounds, 0.37% hits | AID 651800, 2012; in the data active means inhibition above about 19%;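 further: recombinant mutant TCR 2C K166C tagged with TAMRA read by polarization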
mABHD4 FP: ABHD4 inhibitors, primary screen, biochemical, fluorescence polarization, mouse. (Lyso)-N-acylphosphatidylethanolamine lipase (Mus musculus), Q8VD66. purified mABHD4, FP-Rh probe fluorescence polarization. inhibition, % at 8.92 µM. 370,000 compounds, 0.54% hits. AID 720543, 2013;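 active means inhibition exceeding the mean over every tested compound plus 3 SD, cut at about 30% in these data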
Target sequence (Q8VD66 whole entry, looked up): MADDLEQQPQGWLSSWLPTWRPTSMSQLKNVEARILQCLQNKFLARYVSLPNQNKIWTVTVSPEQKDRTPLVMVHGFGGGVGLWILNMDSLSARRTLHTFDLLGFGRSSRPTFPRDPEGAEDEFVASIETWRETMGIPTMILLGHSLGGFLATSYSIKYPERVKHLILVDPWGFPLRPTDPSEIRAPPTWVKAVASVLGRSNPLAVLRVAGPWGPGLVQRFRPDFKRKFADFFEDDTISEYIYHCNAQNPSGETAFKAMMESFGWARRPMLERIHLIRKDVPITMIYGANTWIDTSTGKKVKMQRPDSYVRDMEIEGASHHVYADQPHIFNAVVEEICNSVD
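Assay system: Wild-type mouse ABHD4 protein | Medium: HEPES pH 7.0 buffer, 150 mM NaCl, 0.01% Pluronic F-127 | Incubation: Enzyme–compound pre-incubation 45 min, then probe 60 min, both 25 °C | Technique: Fluorescence polarization with parallel and perpendicular emission, 525/598 nm | Evaluation: % inhibition of FP-Rh probe binding versus controls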
SIAE primary: human SIAE inhibitors, primary screen, biochemical, fluorescence polarization, FP-Rh probe, 1536-well HTS; SIAE FP-Rh probe binding; inhibition, % at 9.66 µM; 370,000 compounds, 0.69% hits;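 active means inhibition above a cutoff: mean of compounds within the control limits plus 3 SD of those, cut at about 17% in these data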
rCAG bind conf: small molecules binding CAG repeat RNA – biochemical, fluorescence, confirmation; shares compounds with rCAG RNA binder; r(CAG) RNA repeat, TO-PRO-1 dye displacement fluorescence; inhibition, % at 3 µM; 4,300 compounds, 70% hits; AID 652065, 2013;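 active means inhibition above a per-plate cutoff, the mean inhibition of sample wells plus 3 SD, cut at about 35% in these data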;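 further: loss of TO-PRO-1 fluorescence as compound displaces dye from 1x1 AA loop RNA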
DNA CAG counter: displacement of TO-PRO-1 from CAG DNA duplex, counter-screen for rCAG RNA repeat binder project, biochemical, fluorescence, TO-PRO-1 dye, d(CAG) DNA oligo; shares compounds with rCAG RNA binder; d(CAG) DNA oligo TO-PRO-1 dye displacement; inhibition, % at 3 µM; 4,300 compounds, 94% hits; AID 652068, 2013;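 active means inhibition above its plate's cutoff, the mean test-well inhibition plus 3 SD, cut at about 4.8% in these data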;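 further: hits displace the dye from DNA and so lower well fluorescence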
DNA CAG DR: inhibitors of DNA CAG/GTC TO-PRO-1 complex, dose response, counter-screen for rCAG RNA repeat binder project, biochemical, fluorescence, TO-PRO-1 dye; shares compounds with rCAG RNA binder; DNA CAG/GTC duplex TO-PRO-1 dye displacement fluorescence; IC50, µM; 250 compounds, 20% hits; AID 686960, 2013; in the data active means IC50 below about 10 µM
PRMT1 inh conf: PRMT1 methyltransferase inhibitors, confirmation, biochemical, fluorescence polarization, triplicate; shares compounds with PRMT1 FP inh; recombinant His-PRMT1, activity-based probe fluorescence polarization; inhibition, % at 2.79 µM; 3,300 compounds, 42% hits; AID 687036, 2013;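 active means mean inhibition across replicates above the hit cutoff derived for the earlier primary screen, cut at about 22% in these data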
ABHD4 confirm: ABHD4 inhibitors, retest, confirmation, biochemical, fluorescence polarization, mouse | shares compounds with mABHD4 FP | AID 720658, 2013 | inhibition, % at 8.92 µM | purified mABHD4, FP-Rh probe fluorescence polarization | 1,800 compounds, 55% hits;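 active means mean inhibition across replicates above the hit cutoff set in the primary screen, cut at about 30% in these data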
Large screens that a line does not name were inactive (follow-up assays come after a bar, where shown).

COc1ccc2c(c1)CC/C(=C/c1ccncc1)C2=O	none (no result: PRMT1 FP inh, rCAG RNA binder, TCR CD3 inh, mABHD4 FP, SIAE primary)
COc1cccc(C(=O)/C=C/Nc2ccc(S(=O)(=O)Nc3onc(C)c3C)cc2)c1	none
O=C(CCN1C(=O)/C(=C/c2ccco2)SC1=S)Nc1ccc(C(=O)O)c(O)c1	PRMT1 FP inh 39.0, rCAG RNA binder 90.2 | rCAG bind conf 73.2 | DNA CAG counter 33.1 | DNA CAG DR 5.35 | PRMT1 inh conf 30.2
Cc1nc2ccc(C(=O)N3CCN(C(=O)C(Cl)Cl)CC3)cc2n1C1CCCC1	none (no result: HTRA1 inhibitor, TCR CD3 inh)
O=C(CCN1C(=O)/C(=C/c2ccco2)SC1=S)Nc1ccc(O)cc1C(=O)O	PRMT1 FP inh 68.3, rCAG RNA binder 92.9 | rCAG bind conf 69.7 | DNA CAG counter 26.7 | DNA CAG DR 7.29 | PRMT1 inh conf 37.6
COc1ccc(C=Nn2c(-c3n[nH]c4c3CCC4)n[nH]c2=S)cc1OCc1ccccc1	rCAG RNA binder 48.7 (no result: HTRA1 inhibitor, TCR CD3 inh) | rCAG bind conf 45.1 | DNA CAG counter 17.4
N[C@H]1CC[C@@H]2SC[C@@H](C(=O)O)N2C1=O	none (no result: HTRA1 inhibitor, TCR CD3 inh)
COc1ccc(NC(=O)c2ccccc2-c2ccccc2C(=O)O)cc1	none
O=S(=O)(O)c1cccc2cccc(Nc3ccccc3)c12	PRMT1 FP inh 25.1, rCAG RNA binder 47.0, mABHD4 FP 61.3 | rCAG bind conf 64.0 | DNA CAG counter 24.6 | ABHD4 confirm inactive
CC(C)(C)NC(=O)C(c1ccc(C#N)cc1)n1c(=O)c(-c2ccco2)nc2ccccc21 (stereo unspecified)	PRMT1 FP inh 30.6, rCAG RNA binder 36.5 (no result: HTRA1 inhibitor) | rCAG bind conf inactive | DNA CAG counter 12.7 | PRMT1 inh conf 35.8
FC(F)(F)c1cc(C(F)(F)F)c2ccc(N3CCN(c4ccc(Cl)cc4)CC3)nc2n1	none
Cc1ccnc(SCC(=O)c2cccc([N+](=O)[O-])c2)n1	none
C/C(=N\Nc1nc2ccccc2s1)c1ccc(Br)s1	rCAG RNA binder 35.4, mABHD4 FP 32.7 | rCAG bind conf inactive | DNA CAG counter 8.7 | ABHD4 confirm inactive
FC(F)(F)c1cc(Cl)c2nc(-c3ccc(Cl)cc3)c(Cc3ccsc3)n2c1	rCAG RNA binder 51 (no result: HTRA1 inhibitor) | rCAG bind conf inactive | DNA CAG counter 6.1
C/C(=N\Nc1nc2ccccc2s1)c1ccc2c(c1)OCO2	none
COC/C=C/C1=CC2=CC(=O)C(C)(OC(=O)C3CCCC3)C(=O)C2=CO1 (stereo unspecified)	PRMT1 FP inh 46.4, rCAG RNA binder 50.3 | rCAG bind conf inactive | DNA CAG counter 15.4 | PRMT1 inh conf 24.4
Cc1ccc(/C=C2\S/C(=N/S(=O)(=O)c3cccs3)NC2=O)cc1	rCAG RNA binder 60 | rCAG bind conf 65 | DNA CAG counter 24
Cc1nn(CCc2nc(-c3ccco3)cs2)c2[nH]c(=O)cc(C(F)(F)F)c12	PRMT1 FP inh 33.7, rCAG RNA binder 58.0 | rCAG bind conf inactive | DNA CAG counter inactive | PRMT1 inh conf inactive
COc1cccc(=O)c2c(C)n(CC(=O)c3ccccc3)c(C)c12	PRMT1 FP inh 35.8, rCAG RNA binder 37.2 | rCAG bind conf inactive | DNA CAG counter 17.4 | PRMT1 inh conf inactive
Cc1ccc(S(=O)(=O)/N=C2\C=C(NS(=O)(=O)c3ccccc3)C(=O)c3ccccc32)c(C)c1	rCAG RNA binder 53.9, mABHD4 FP 49.8 | rCAG bind conf 85.8 | DNA CAG counter 58.2 | ABHD4 confirm 35.6
O=C(Nc1sc(-c2ccccc2)cc1C(=O)O)c1ccccc1	rCAG RNA binder 85.3, mABHD4 FP 35.8 | rCAG bind conf 73.4 | DNA CAG counter 33.5 | DNA CAG DR inactive | ABHD4 confirm 37.2
Cc1cc(C)c(S(=O)(=O)Nc2nnc(C)s2)c(C)c1	none
O=C(CCCCCN1C(=O)c2ccccc2C1=O)Nc1cccc(O)c1	none
CC(C)CC(C(=O)Nc1oc(-c2ccccc2)c(-c2ccccc2)c1C#N)N1C(=O)c2ccccc2C1=O (stereo unspecified)	rCAG RNA binder 50.7 | rCAG bind conf 39.1 | DNA CAG counter 19.3
Cc1nn(-c2ccccc2)c2sc(C(=O)O)cc12	none
Cc1ccc(CNC(=O)c2ccc3c(=O)[nH]c4c(C(=O)NCC5CCCO5)sc(=S)n4c3c2)cc1 (stereo unspecified)	rCAG RNA binder 61.0, mABHD4 FP 33.0 | rCAG bind conf 91.6 | DNA CAG counter 74.0 | ABHD4 confirm 40.8
CCCCCCC(=O)NC1CCCCN(Cc2cccc(Cl)c2)C1=O (stereo unspecified)	none (no result: HTRA1 inhibitor, TCR CD3 inh)
O=[N+]([O-])c1ccc(S(=O)(=O)Nc2nnc(C3CCCCC3)s2)cc1	rCAG RNA binder 47 | rCAG bind conf inactive | DNA CAG counter 8.3
CCN(CC)CCNC(=O)CSc1c2c(nc3cc(Cl)ccc13)CCCC2	none
CCOC(=O)C1Nc2ccc(C(=O)O)cc2C2C=CCC12 (stereo unspecified)	PRMT1 FP inh 30.2, rCAG RNA binder 61.1 | rCAG bind conf inactive | DNA CAG counter 5.4 | PRMT1 inh conf 37.5
CCCCCNC(=O)c1ccc2c(=O)[nH]c3c(C(=O)NCC4CCCO4)sc(=S)n3c2c1 (stereo unspecified)	rCAG RNA binder 58.9, mABHD4 FP 32.3 | rCAG bind conf 85.8 | DNA CAG counter 61.7 | ABHD4 confirm 40.1
CCCCNS(=O)(=O)/C=C/c1cc2c(cc1CNC(=O)OC(C)(C)C)OCO2	none (no result: HTRA1 inhibitor, TCR CD3 inh)

Bioassay records deposited in PubChem by The Scripps Research Institute Molecular Screening Center.
